Key:
[1] = biological target: T1, Melanin-concentrating hormone receptor 1 (Rattus norvegicus, UniProt P97639); assay: Binding affinity to chimeric rat/human MCH1R stably expressed in HEK293 cells; type: cell-based
Outline: (§1)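 Each value is the average of at least two replicate determinations.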

[2] = Intrinsic clearance in human liver microsomes; type: ADME, Microsome
Outline: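 Intrinsic human clearance was determined in human liver microsomes. Standard error is estimated below 10%, based on a reference compound run as a standard.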

[3] = Brain to plasma ratio in Sprague-Dawley rat at 10 mg/kg, po and 2.5 mg/kg, iv after 4 hours; type: ADME, organism-based
Outline: (§2)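 Rats dosed 10 mg kg-1 orally and 2.5 mg kg-1 iv. AUC and Cmax come from the oral dose. Brain levels were measured 1 h and 4 h after oral dosing and expressed as brain/plasma ratios at those times. Vd, clearance and t1/2 were derived from the same dosing.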

[4] = biological target: T1, Melanin-concentrating hormone receptor 1; assay: Activity at chimeric rat/human MCH1R by accumulation of GTPgammaS; outline: as §1
[5] = Clearance in Sprague-Dawley rat at 10 mg/kg, po and 2.5 mg/kg, iv; type: ADME, organism-based; conditions: in vivo
[6] = AUC in Sprague-Dawley rat at 10 mg/kg, po; type: ADME, organism-based; parameters: dose 10 mg/kg, route oral; conditions: plasma; outline: as §2
[7] = Half life in Sprague-Dawley rat at 10 mg/kg, po and 2.5 mg/kg, iv; type: ADME, organism-based; conditions: in vivo; outline: as §2
[8] = Bioavailability in Sprague-Dawley rat at 10 mg/kg, po and 2.5 mg/kg, iv; type: ADME, organism-based; conditions: in vivo
[9] = Volume of distribution in Sprague-Dawley rat at 10 mg/kg, po and 2.5 mg/kg, iv; type: ADME, organism-based; conditions: in vivo, read-out: Vdss; outline: as §2
[10] = Cmax in Sprague-Dawley rat plasma at 10 mg/kg, po; type: ADME, organism-based; parameters: dose 10 mg/kg, route oral; outline: as §2
[11] = Brain concentration in Sprague-Dawley rat at 10 mg/kg, po after 1 hour; type: ADME, organism-based; parameters: dose 10 mg/kg, route oral; conditions: read-out: Drug uptake; outline: as §2
[12] = Brain concentration in Sprague-Dawley rat at 10 mg/kg, po after 4 hours; type: ADME, organism-based; parameters: dose 10 mg/kg, route oral; conditions: read-out: Drug uptake; outline: as §2
[13] = Brain to plasma ratio in Sprague-Dawley rat at 10 mg/kg, po and 2.5 mg/kg, iv after 1 hour; type: ADME, organism-based; outline: as §2
[14] = biological target: Melanin-concentrating hormone receptor 1 (Rattus norvegicus) (UniProt P97639); assay: Inhibition of chimeric rat/human MCH1R at 10 uM
Melanin-concentrating hormone receptor 1 (Rattus norvegicus), sequence (P97639 whole entry): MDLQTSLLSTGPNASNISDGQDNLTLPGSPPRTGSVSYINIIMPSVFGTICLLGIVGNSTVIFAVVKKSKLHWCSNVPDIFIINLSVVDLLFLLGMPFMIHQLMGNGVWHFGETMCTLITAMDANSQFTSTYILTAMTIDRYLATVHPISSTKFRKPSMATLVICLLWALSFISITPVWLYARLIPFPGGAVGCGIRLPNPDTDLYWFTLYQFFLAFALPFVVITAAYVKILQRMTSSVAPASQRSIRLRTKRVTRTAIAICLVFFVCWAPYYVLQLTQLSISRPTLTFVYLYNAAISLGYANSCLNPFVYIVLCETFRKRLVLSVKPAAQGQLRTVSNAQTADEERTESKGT
Outline: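 Single-concentration test at 10 µM, reported as percent inhibition of MCH1R; values averaged from at least two replicates.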

[15] = biological target: T2, Muscarinic acetylcholine receptor M1 (Homo sapiens, UniProt P11229); assay: Binding affinity to muscarinic M1R
T2 sequence (P11229 whole entry): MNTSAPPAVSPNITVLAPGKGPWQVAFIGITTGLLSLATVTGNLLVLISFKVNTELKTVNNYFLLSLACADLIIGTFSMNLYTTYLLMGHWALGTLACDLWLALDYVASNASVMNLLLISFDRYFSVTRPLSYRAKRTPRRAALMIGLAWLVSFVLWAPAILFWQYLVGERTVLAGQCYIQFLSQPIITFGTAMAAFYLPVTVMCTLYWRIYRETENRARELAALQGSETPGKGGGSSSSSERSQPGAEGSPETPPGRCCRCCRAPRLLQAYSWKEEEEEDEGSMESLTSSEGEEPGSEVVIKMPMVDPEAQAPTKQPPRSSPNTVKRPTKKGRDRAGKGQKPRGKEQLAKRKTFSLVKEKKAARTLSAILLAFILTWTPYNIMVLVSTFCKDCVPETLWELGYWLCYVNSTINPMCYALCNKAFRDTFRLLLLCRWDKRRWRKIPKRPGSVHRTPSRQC

[16] = biological target: Muscarinic acetylcholine receptor M3 (Homo sapiens, UniProt P20309); assay: Binding affinity to muscarinic M3R
Muscarinic acetylcholine receptor M3, sequence (P20309 whole entry): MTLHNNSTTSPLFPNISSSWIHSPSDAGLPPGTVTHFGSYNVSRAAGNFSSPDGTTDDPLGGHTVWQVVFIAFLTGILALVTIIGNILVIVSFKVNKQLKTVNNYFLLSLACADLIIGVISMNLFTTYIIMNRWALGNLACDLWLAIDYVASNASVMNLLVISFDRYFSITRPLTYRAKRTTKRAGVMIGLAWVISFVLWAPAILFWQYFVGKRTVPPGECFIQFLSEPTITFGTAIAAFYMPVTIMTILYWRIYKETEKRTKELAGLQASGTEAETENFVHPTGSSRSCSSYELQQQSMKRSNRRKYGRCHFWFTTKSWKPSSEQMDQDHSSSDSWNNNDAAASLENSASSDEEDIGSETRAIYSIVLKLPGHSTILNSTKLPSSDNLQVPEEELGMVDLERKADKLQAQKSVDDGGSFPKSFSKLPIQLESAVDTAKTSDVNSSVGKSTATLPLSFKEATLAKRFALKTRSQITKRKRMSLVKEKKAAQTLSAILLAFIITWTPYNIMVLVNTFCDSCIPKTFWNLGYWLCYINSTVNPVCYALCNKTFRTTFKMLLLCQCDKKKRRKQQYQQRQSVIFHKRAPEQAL

CYP2D6 = CYP2D6 (Homo sapiens, UniProt P10635); assay: Inhibition of cytochrome P450 2D6 at 5 uM; type: ADME; conditions: read-out: Activity
CYP2D6, sequence (P10635 whole entry): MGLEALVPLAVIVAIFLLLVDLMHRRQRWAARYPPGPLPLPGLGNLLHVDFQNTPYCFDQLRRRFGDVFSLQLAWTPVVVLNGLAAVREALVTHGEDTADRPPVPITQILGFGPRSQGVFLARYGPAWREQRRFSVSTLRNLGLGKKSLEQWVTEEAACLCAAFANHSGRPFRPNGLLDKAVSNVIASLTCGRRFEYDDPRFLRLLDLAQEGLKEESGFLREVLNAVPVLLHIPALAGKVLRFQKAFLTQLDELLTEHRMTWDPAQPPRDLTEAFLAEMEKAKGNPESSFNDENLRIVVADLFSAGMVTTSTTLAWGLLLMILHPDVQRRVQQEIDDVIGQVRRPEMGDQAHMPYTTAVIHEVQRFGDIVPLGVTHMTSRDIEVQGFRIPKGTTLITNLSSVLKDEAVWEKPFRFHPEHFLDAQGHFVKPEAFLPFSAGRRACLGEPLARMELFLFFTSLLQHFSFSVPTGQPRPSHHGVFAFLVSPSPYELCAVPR

CYP3A4 = CYP3A4 (Homo sapiens, UniProt P08684); assay: Inhibition of cytochrome P450 3A4 at 5 uM; type: ADME; conditions: read-out: Activity
CYP3A4, sequence (P08684 whole entry): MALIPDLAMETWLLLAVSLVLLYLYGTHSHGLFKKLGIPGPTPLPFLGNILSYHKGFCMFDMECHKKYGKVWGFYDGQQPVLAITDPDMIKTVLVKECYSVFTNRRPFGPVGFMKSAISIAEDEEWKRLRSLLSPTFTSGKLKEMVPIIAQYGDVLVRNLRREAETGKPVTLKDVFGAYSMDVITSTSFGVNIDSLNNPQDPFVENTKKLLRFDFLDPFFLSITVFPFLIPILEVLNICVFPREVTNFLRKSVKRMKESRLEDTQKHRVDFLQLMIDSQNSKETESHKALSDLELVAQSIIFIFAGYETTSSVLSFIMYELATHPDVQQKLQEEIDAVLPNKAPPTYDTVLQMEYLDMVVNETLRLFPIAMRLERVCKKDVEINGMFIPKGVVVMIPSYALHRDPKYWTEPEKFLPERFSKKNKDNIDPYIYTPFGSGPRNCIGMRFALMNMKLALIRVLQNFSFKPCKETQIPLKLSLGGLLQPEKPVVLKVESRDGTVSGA

[17] = Selectivity for MCH1R over muscarinic M3R
[18] = biological target: T3, Voltage-gated inwardly rectifying potassium channel KCNH2 (Homo sapiens, UniProt Q12809); assay: Affinity for human ERG channel by patch clamp assay; type: functional
T3 sequence (Q12809 whole entry): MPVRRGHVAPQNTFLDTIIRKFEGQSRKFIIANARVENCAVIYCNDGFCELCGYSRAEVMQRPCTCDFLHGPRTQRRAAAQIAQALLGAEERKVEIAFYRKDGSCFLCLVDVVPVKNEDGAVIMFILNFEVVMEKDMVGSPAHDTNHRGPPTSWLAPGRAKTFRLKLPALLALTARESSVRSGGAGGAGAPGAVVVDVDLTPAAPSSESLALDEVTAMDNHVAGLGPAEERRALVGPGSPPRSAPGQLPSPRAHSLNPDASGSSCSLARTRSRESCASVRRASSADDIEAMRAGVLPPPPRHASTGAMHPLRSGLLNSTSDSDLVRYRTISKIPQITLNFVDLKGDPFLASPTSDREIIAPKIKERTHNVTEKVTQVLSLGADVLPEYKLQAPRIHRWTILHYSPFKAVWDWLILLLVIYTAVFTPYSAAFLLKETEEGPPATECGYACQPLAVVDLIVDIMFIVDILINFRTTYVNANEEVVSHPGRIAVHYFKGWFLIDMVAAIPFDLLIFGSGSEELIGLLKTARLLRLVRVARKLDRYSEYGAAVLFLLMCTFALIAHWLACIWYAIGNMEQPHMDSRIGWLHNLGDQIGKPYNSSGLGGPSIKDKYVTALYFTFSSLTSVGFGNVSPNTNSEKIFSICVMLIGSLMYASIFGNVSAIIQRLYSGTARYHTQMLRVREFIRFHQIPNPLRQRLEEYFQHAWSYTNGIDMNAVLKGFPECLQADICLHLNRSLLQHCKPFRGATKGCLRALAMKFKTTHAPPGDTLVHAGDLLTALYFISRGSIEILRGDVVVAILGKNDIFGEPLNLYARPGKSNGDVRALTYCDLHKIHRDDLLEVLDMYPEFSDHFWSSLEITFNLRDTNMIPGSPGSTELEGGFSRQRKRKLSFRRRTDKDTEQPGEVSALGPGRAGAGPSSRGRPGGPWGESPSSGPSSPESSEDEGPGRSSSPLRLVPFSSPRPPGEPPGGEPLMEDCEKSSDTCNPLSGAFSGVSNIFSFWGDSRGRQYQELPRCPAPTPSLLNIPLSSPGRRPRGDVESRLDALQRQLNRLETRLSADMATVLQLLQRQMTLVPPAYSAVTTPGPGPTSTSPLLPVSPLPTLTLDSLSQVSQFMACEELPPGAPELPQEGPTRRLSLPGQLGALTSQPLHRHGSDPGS

[19] = Plasma concentration in Sprague-Dawley rats at 1 mg/kg after 1 day; type: ADME, organism-based; parameters: dose 1 mg/kg; conditions: rat
[20] = Plasma concentration in Sprague-Dawley rats at 1 mg/kg after 14 days; type: ADME, organism-based; parameters: dose 1 mg/kg; conditions: rat
[21] = biological target: T3, Voltage-gated inwardly rectifying potassium channel KCNH2; assay: Displacement of [3H]dofetilide from human ERG channel

T1 sequence (P97639 whole entry, looked up): as the sequence (P97639 whole entry) above

CN[C@H]1CCN(c2ccc(-n3ncc4cc(-c5ccc(OC)cc5C)ccc4c3=O)cn2)C1
Ki [1]: 11 nM
CLint scaled [2]: 0.528 L/h/kg

CN[C@@H]1CCN(c2ccc(-n3ncc4cc(-c5ccc(Cl)cc5)sc4c3=O)cn2)C1
Ki [1]: 1.9 nM
CLint scaled [2]: 0.504 L/h/kg

CN(C)[C@H]1CCN(c2ccc(-n3ncc4cc(-c5ccc(Cl)cc5)ccc4c3=O)cn2)C1
Ki [1]: 1.1 nM
CLint scaled [2]: 0.72 L/h/kg

CN(C)[C@H]1CCN(c2ccc(-n3ncc4cc(-c5ccc(C(F)(F)F)cc5)n(C)c4c3=O)cn2)C1
Ki [1]: 14 nM
CLint scaled [2]: 2.88 L/h/kg

CN[C@@H]1CCN(c2ccc(-n3ncc4cc(-c5ccc(OC)cc5)sc4c3=O)cn2)C1
Ki [1]: 1.3 nM
CLint scaled [2]: 43.2 L/h/kg

CN[C@H]1CCN(c2ccc(-n3ncc4cc(-c5ccc(C(F)(F)F)cc5)sc4c3=O)cn2)C1
Ki [1]: 3.1 nM

CCN[C@H]1CCN(c2ccc(-n3ncc4cc(-c5ccc(Cl)cc5)ccc4c3=O)cn2)C1
Ki [1]: 1.9 nM
CLint scaled [2]: 0.552 L/h/kg

CN[C@@H]1CCN(c2ccc(-n3ncc4cc(-c5ccc(C(F)(F)F)cc5)ccc4c3=O)cn2)C1
Ki [1]: 10 nM
CLint scaled [2]: 0.36 L/h/kg

CN[C@H]1CCN(c2ccc(-n3ncc4cc(-c5ccc(C(F)(F)F)cc5)ccc4c3=O)cn2)C1
Ki [1]: 8.4 nM
CLint scaled [2]: 1.56 L/h/kg

CN(C)[C@H]1CCN(c2ccc(-n3ncc4cc(-c5ccc(C(F)(F)F)cc5)oc4c3=O)cn2)C1
Ki [1]: 21 nM
CLint scaled [2]: 1.68 L/h/kg

CN(C)[C@@H]1CCN(c2ccc(-n3ncc4cc(-c5ccc(Cl)cc5)ccc4c3=O)cn2)C1
Ki [1]: 1.1 nM
CLint scaled [2]: 1.26 L/h/kg

CN[C@@H]1CCN(c2ccc(-n3ncc4cc(-c5ccc(F)cc5)sc4c3=O)cn2)C1
Ki [1]: 2.5 nM
CLint scaled [2]: 0.492 L/h/kg

CN[C@H]1CCN(c2ccc(-n3ncc4cc(-c5ccc(Cl)cc5)ccc4c3=O)cn2)C1
Kp at 4 h [3]: 23
Ki [1]: 1.2 nM
CLint scaled [2]: 0.534 L/h/kg
IC50 [4]: 8.5 nM
clearance [5]: 1.02 L/h/kg
AUC [6]: 2.2 µg·h/mL
half-life [7]: 9.4 h
bioavailability [8]: 22%
Vd [9]: 14 L/kg
Cmax [10]: 0.14 µg/mL
concentration at 1 h [11]: 94 ng/g
concentration at 4 h [12]: 1700 ng/g
Kp at 1 h [13]: 7.8

CN(C)[C@H]1CCN(c2ccc(-n3ncc4cc(-c5ccc(C(F)(F)F)cc5)[se]c4c3=O)cn2)C1
inhibition [14]: 28%
CLint scaled [2]: 1.62 L/h/kg

CN[C@@H]1CCN(c2ccc(-n3ncc4cc(-c5ccc(Cl)cc5)ccc4c3=O)cn2)C1
Ki [1]: 1.5 nM
CLint scaled [2]: 0.72 L/h/kg

O=c1c2ccc(-c3ccc(Cl)cc3)cc2cnn1-c1ccc(N2CC[C@H](N3CCCC3)C2)nc1
Ki [1]: 1.6 nM
CLint scaled [2]: 0.96 L/h/kg

CN[C@@H]1CCN(c2ccc(-n3ncc4cc(-c5ccc(C(F)(F)F)cc5)sc4c3=O)cn2)C1
Kp at 4 h [3]: 3.1
Ki [15]: 260 nM
Ki [16]: 160 nM
inhibition at 5 µM (CYP2D6): < 10%
inhibition at 5 µM (CYP3A4): < 10%
Selectivity ratio [17]: 50
IC50 [18]: 1800 nM
concentration at 24 h [19]: 0.28 µM
concentration at 336 h [20]: 0.79 µM
Ki [1]: 3.3 nM
CLint scaled [2]: 0.51 L/h/kg
IC50 [4]: 7.7 nM
clearance [5]: 0.258 L/h/kg
AUC [6]: 8.4 µg·h/mL
half-life [7]: 11 h
bioavailability [8]: 24%
Vd [9]: 4.1 L/kg
Cmax [10]: 0.5 µg/mL
concentration at 1 h [11]: 190 ng/g
concentration at 4 h [12]: 1200 ng/g
Kp at 1 h [13]: 1.4

CN[C@H]1CCN(c2ccc(-n3ncc4cc(-c5ccc(F)cc5)sc4c3=O)cn2)C1
Ki [1]: 2 nM
CLint scaled [2]: 0.72 L/h/kg

CCc1ccc(-c2cc3cnn(-c4ccc(N5CC[C@@H](NC)C5)nc4)c(=O)c3s2)cc1
Ki [1]: 2.6 nM
CLint scaled [2]: 9.3 L/h/kg

CN(C)[C@H]1CCN(c2ccc(-n3ncc4cc(-c5ccc(C(F)(F)F)cc5)sc4c3=O)cn2)C1
Ki [1]: 4.4 nM
CLint scaled [2]: 1.08 L/h/kg

CNC1CCN(c2ccc(NC(=O)c3ccc(-c4ccccc4)cc3)cn2)C1 (stereo not given)
Ki [21]: 200 nM

Source: ChEMBL document CHEMBL1138061, “A thienopyridazinone-based melanin-concentrating hormone receptor 1 antagonist with potent in vivo anorectic properties” (J Med Chem, 2006)
